Compound activity (PubChem BioAssay)
Most compounds without a hit are left out; they make up all but 1.8% or so of the library.
MBD2 DNA inh: inhibitors of MBD2 binding to methylated DNA, primary screen, biochemical, TR-FRET, DNA-binding domain, human. inhibition, % at 4.4 µM. 370,000 tested, 0.31% active. MBD2 binding to methylated oligonucleotide; in the data active = inhibition above about 13%
Target sequence (Q9UBB5 whole entry, looked up, the tested form may be a part): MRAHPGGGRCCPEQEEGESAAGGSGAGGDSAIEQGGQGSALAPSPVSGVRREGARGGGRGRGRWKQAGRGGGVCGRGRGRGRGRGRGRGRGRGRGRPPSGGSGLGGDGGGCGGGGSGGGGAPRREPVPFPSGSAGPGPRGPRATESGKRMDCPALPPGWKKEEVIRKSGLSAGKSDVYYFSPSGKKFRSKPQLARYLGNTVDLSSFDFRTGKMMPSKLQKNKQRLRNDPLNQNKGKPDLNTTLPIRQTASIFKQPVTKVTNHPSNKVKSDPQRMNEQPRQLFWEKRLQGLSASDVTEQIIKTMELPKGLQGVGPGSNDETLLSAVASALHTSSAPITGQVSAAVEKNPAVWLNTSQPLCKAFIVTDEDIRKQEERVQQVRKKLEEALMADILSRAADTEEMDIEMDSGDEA
TDP2 inh: human TDP2 enzyme inhibitors, primary screen, biochemical, epi absorbance, recombinant enzyme | inhibition, % at 12.8 µM | T5PNP hydrolysis, p-nitrophenol absorbance 415 nm | Tyrosyl-DNA phosphodiesterase 2 (Homo sapiens), O95551 | 370,000 tested, 0.34% active;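 active = inhibition above the mean of all tested compounds plus 3 SD, set per campaign, cut at about 25% in these data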;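 also: 0% = DMSO with enzyme and 100% = buffer with substrate but no TDP2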
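Evaluation: % inhibition relative to enzyme-containing and enzyme-free wells. Material: recombinant human TDP2. Benchmarks: enzyme-free and DMSO wells. Timing: enzyme reaction with compound for 2 h at 37 °C. Compound dosing: 12.8 µM only. Measured by: p-Nitrophenol epi absorbance. Reagent: T5PNP substrate at 5 mM, a TopII-DNA adduct mimic. Replication: single well per compound.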
UHRF1 binding: UHRF1 methylated DNA binding inhibitors, primary screen, counter-screen for MBD2 inhibitor project, biochemical, TR-FRET, human UHRF1, single concentration; UHRF1 binding to methylated oligo; inhibition, % at 4.4 µM; 370,000 tested, 0.75% active; AID 687016, 2013; in the data active = inhibition above about 21%;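 also: UHRF1 SRA domain binding a hemimethylated CpG hairpin DNA probe; 0% = median of test compound wells and 100% = reference inhibitor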
LEDGF integ inh: blockers of LEDGF/p75-dependent integrase strand transfer – biochemical, TR-FRET, high throughput, primary screen; TR-FRET IN-LEDGF/p75 DNA integration, Eu/Cy5; HIV-1 integrase (with human LEDGF/p75); inhibition, % at 3.7 µM; 370,000 tested, 0.64% active; AID 743269, 2014;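 active = inhibition above the screen-wide mean plus 3 SD, cut at about 13% in these data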;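 also: signal is the Cy5 over europium emission ratio at 671 and 618 nm; 0% = plate median of compound wells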
CASP6 VEID inh: human caspase-6 inhibitors, primary screen, biochemical, VEID-R110 fluorescence, single point, set 2; purified caspase-6, Z-VEID-R110 cleavage fluorescence; inhibition, % at 12.5 µM; 350,000 tested, 0.53% active; P55212; AID 686996, 2013;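 active = mean inhibition across replicates at least about 35%, with every replicate also reaching that limit, limit read from the data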;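 also: 0% = median of neutral control wells and 100% = no fluorescence left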
NSD2 inh: NSD2 histone methyltransferase inhibitors, primary screen, biochemical, AlphaScreen, single concentration, set 2; 310,000 tested, 0.54% active; inhibition, % at 12.5 µM; AID 743445, 2014; NSD2 peptide methylation, 120 min; in the data active = inhibition above about 50%
IN multimer up: HIV-1 IN multimer formation enhancers, counter-screen for LEDGF/p75 integration inhibitor project, biochemical, TR-FRET; activation, % at 7.7 µM; TR-FRET HIV-1 integrase multimerization; shares compounds with LEDGF integ inh; 2,000 tested, 17% active; in the data active = activation above about 8.9%
TRFRET interf: TR-FRET optical interference artefacts, confirmation, artefact control for LEDGF/p75-dependent integration inhibitor project, biochemical, HIV-1 IN multimerization; shares compounds with LEDGF integ inh; TR-FRET optical interference counterscreen; inhibition, % at 7.7 µM; 2,000 tested, under 10 active; AID 1053135, 2014;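 active = inhibition above the mean over all tested compounds plus 3 SD, which no compound reached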;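 also: 0% = integrase with antibodies and DMSO and 100% = antibodies without integrase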
IN-LEDGF confirm: inhibitors of HIV-1 IN-LEDGF/p75 DNA integration, confirmation, biochemical, TR-FRET. shares compounds with LEDGF integ inh. TR-FRET LEDGF/p75-dependent HIV-1 integration. inhibition, % at 3.7 µM. 2,000 tested, 36% active. AID 1053136, 2014; in the data active = inhibition above about 14%
An asterisk follows results filed as active; x = not tested or not shown.

SMILES	MBD2 DNA inh	TDP2 inh	UHRF1 binding	LEDGF integ inh	CASP6 VEID inh	NSD2 inh	IN multimer up	TRFRET interf	IN-LEDGF confirm
COc1cccc(C#Cc2ccc3c(c2)O[C@H](CN(C)C)[C@@H](C)CN([C@H](C)CO)S3(=O)=O)c1	x	x	x	x	-5	x	x	x	x
CCCc1cc(=O)oc2cc(OCC(=O)NCC3CCC(C(=O)O)CC3)ccc12 (stereo not drawn)	-2	0	-2	33*	-2	x	-4	14	0
O=C(c1ccc2nc(-c3ccco3)c(-c3ccco3)nc2c1)N1CCN(c2ccccc2)CC1	-8	-15	8	39*	x	3	1	-5	14*
O=C(Nc1ccc2c(c1)oc1ccc(S(=O)(=O)N3CCCC3)cc12)C1CC1	2	14	-6	24*	x	0	1	-3	-4
C[C@H]1CN([C@@H](C)CO)C(=O)Cc2cc(NC(=O)Nc3ccc(F)cc3)ccc2O[C@@H]1CN(C)Cc1ccccc1	x	x	x	x	0	x	x	x	x
Cc1cccc(C)c1NC(=O)CCCCCC1NC(=O)NC1C (stereo not drawn)	-2	9	-1	20*	1	24	-2	9	10
CCOC(=O)C1=C(C)NC(=O)CC1c1cc2c(cc1[N+](=O)[O-])OCO2 (stereo not drawn)	-3	-2	1	22*	11	-1	1	-7	2
NCC[C@H]1CC[C@H](NC(=O)Nc2ccc(F)cc2)[C@H](CO)O1	x	x	x	x	0	x	x	x	x
Cc1nc(SCC(=O)NCc2ccc3c(c2)OCO3)c(C#N)c2c1CCCC2	-5	1	0	91*	x	12	1	-3	2
CCN(CC)c1ccc2nc3c4ccccc4c(=O)cc-3oc2c1	4	2	6	-4	10	x	x	x	x
COc1ccc(S(=O)(=O)Nc2ccc(F)c(F)c2)cc1Cl	0	-3	-2	35*	x	-5	2	-6	-6
Cc1cc(=O)n2[nH]c(-c3ccc(F)cc3)cc2n1	2	1	-3	1	x	-1	x	x	x
O=S(=O)(O)c1ccc(O)c2cc(Nc3ccccc3)ccc12	70*	24	92*	87*	x	x	66*	-236	77*
C=C(C)C(=O)Nc1cccc(C2=NOC3(C2)C[C@@H](C(N)=O)N(C(=O)[C@H]2CCC(=O)N2)C3)c1 (stereo partly drawn)	11	-3	16	28*	5	x	5	-25	24*
C[C@H](CO)N1C[C@H](C)[C@H](CN(C)S(=O)(=O)c2ccc(F)cc2)Oc2ccc(NC(=O)CCCCCC(=O)Nc3ccccc3N)cc2C1=O	x	x	x	x	-1	x	x	x	x
Cc1cc(=O)[nH]c(SCC(=O)c2ccc(Cl)cc2)n1	x	x	x	x	x	-2	x	x	x
COc1ccc(S(=O)(=O)Nc2ccc3c(c2)C(=O)N(C)C[C@@H](OC)[C@H](C)CN(C)[C@H](C)CO3)cc1	x	x	x	x	1	x	x	x	x
CO[C@H]1CN(C)C(=O)c2ccc(NC(=O)C3CCCCC3)cc2OC[C@@H](C)N(Cc2nccs2)C[C@H]1C	x	x	x	x	0	x	x	x	x
CNC[C@@H]1Oc2c(NS(=O)(=O)c3ccc(F)cc3)cccc2C(=O)N([C@@H](C)CO)C[C@H]1C	x	x	x	x	3	x	x	x	x
N#Cc1nc(-c2cccs2)oc1NCc1ccccc1	4	0	-2	14*	x	0	5	-17	17*
Cc1cccc(C)c1NC(=O)NCCSc1snnc1C	2	3	2	15*	-3	-3	0	0	2
N#Cc1ccsc1NC(=O)CN1CCN(S(=O)(=O)c2ccccc2C(F)(F)F)CC1	1	0	-1	79*	1	0	1	-7	2
O=C(CSc1ccc(Cl)cc1)Nc1cccc(NC(=O)c2ccco2)c1	4	-8	-1	0	x	-3	x	x	x
COCCNC(=O)CSC1=N/C(=C/c2ccc(Cl)c(Cl)c2)C(=O)N1c1ccccc1F	2	-4	1	91*	x	2	0	0	-3
CCCn1nc(C(=O)Nc2nc(-c3ccccn3)cs2)c2ccccc2c1=O	8	0	-4	-1	0	1	x	x	x
SMILES	MBD2 DNA inh	TDP2 inh	UHRF1 binding	LEDGF integ inh	CASP6 VEID inh	NSD2 inh	IN multimer up	TRFRET interf	IN-LEDGF confirm
Cc1ccc(/C=[N+](\[O-])c2ccc(N(C)C)cc2)c2nsnc12	-7	16	0	14*	x	8	10*	-38	11
C[C@H]1CN([C@@H](C)CO)C(=O)c2cc(C3=CCCCC3)cnc2O[C@@H]1CN(C)C(=O)c1cccnc1	x	x	x	x	4	x	x	x	x
CC(OC(=O)c1ccc2ccccc2n1)C(=O)Nc1ccc(N2CCOCC2)cc1 (stereo not drawn)	4	-8	-1	15*	x	2	1	-5	-7
Cc1cccc(N=C2NC(=O)/C(=C/C=C/c3ccco3)S2)c1	2	-16	12	26*	9	3	5	-27	55*
O=C(CS(=O)(=O)Cc1ccccc1)Nc1ccccn1	10	3	20	0	x	27	x	x	x
O=C(N[C@@H]1C=C[C@H](CC(=O)N2CCc3ccccc3C2)O[C@@H]1CO)C1CC1	x	x	x	x	6	x	x	x	x
CSc1nsc(SCC(=O)Nc2ccc(C(C)=O)cc2)n1	1	-1	0	0	x	x	x	x	x
O=C(Nc1nc(-c2ccco2)c(-c2ccco2)s1)C1CC(=O)N(c2ccc3c(c2)OCCO3)C1 (stereo not drawn)	9	0	9	19*	x	9	13*	-64	42*
CCOc1ccc(N=Cc2ccc([N+](=O)[O-])cc2)c(O)c1	-9	-9	-7	20*	9	x	11*	-38	-3
